# Test results taken from ChEMBL document CHEMBL2331466, “Neolignanamides, lignanamides, and other phenolic compounds from the root bark of Lycium chinense” (J Nat Prod, 2013).
# Legend:
# [1] = Antioxidant activity assessed as inhibition of xanthine-xanthine oxidase generated superoxide anion radical production by NBT reduction assay; assay type: functional
# How it was run: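 Superoxide produced by xanthine/xanthine oxidase. Final reaction contained xanthine 40 μM, xanthine oxidase 0.05 unit/mL, NBT 50 μM (in 20 mM phosphate buffer, pH 7.4) and graded sample concentrations. Incubated 37 °C for 20 min after adding enzyme. Absorbance read at 560 nm against blanks. Values are means of triplicate determinations.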
# [2] = test system: Radical scavenging activity; experiment: Antioxidant activity assessed as DPPH radical scavenging activity after 30 mins; assay type: functional
# How it was run: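 Test samples at 5−100 μg/mL (120 μL) combined with 30 μL of 0.75 mM DPPH in MeOH, in triplicate. Shaken in the dark at room temperature for 30 min, then absorbance read at 517 nm. Scavenging (%) = (1 − As/A0) × 100. IC50 is the concentration giving 50% DPPH inhibition. Trolox (5−100 μM) served as positive control.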
IC50 [1],IC50 [2],SMILES
44.1 µM,47.6 µM,O=C(/C=C/c1ccc(O)c(O)c1)NCCc1ccc(O)cc1
30.2 µM,61.2 µM,O=C(CCc1ccc(O)c(O)c1)NCCc1ccc(O)cc1
22.2 µM,61.2 µM,COc1cc(/C=C\C(=O)NCC(O)c2ccc(O)cc2)ccc1O (stereo not given)
50.1 µM,46.5 µM,COc1cc2c(c(OC)c1O)C(c1ccc(O)c(O)c1)C(C(=O)NCCc1ccc(O)cc1)C(C(=O)NCCc1ccc(O)cc1)=C2 (stereo not given)
48.8 µM,67.7 µM,COc1ccc(/C=C/C(=O)NCCc2ccc(O)cc2)cc1O
56.5 µM,65.2 µM,COc1cc(/C=C(/C(=O)NCCCCNC(C)=O)c2cc(O)c(O)cc2CCC(=O)NCCc2ccc(O)cc2)ccc1O
52.7 µM,64.7 µM,COc1cc(/C=C(/C(=O)NCCCCNC(C)=O)c2cc(O)c(O)cc2CCC(=O)NCCc2ccc(O)cc2)cc(OC)c1O
49.9 µM,57.1 µM,COc1cc(/C=C(/C(=O)NCCc2ccc(O)cc2)c2cc(O)c(O)cc2CCC(=O)NCCc2ccc(O)cc2)cc(OC)c1O
44.4 µM,55.2 µM,COc1cc([C@H]2Oc3ccc(/C=C/C(=O)NCCc4ccc(O)cc4)cc3O[C@@H]2CO)ccc1O (relative stereo)
58 µM,67 µM,COc1cc2c(c(OC)c1O)[C@H](c1ccc(O)c(O)c1)[C@@H](C(=O)NCCc1ccc(O)cc1)C(C(=O)NCCCCNC(C)=O)=C2 (relative stereo)
44.1 µM,48.2 µM,COc1cc(O)cc([C@H]2Oc3ccc(/C=C\C(=O)NCCc4ccc(O)cc4)cc3O[C@@H]2C(=O)NCCc2ccc(O)cc2)c1 (relative stereo)
46.4 µM,49.8 µM,COc1cc(O)cc([C@H]2Oc3ccc(/C=C/C(=O)NCCc4ccc(O)cc4)cc3O[C@@H]2C(=O)NCCc2ccc(O)cc2)c1 (relative stereo)
49.9 µM,54.1 µM,COc1cc([C@H]2Oc3ccc(/C=C\C(=O)NCCc4ccc(O)cc4)cc3O[C@@H]2CO)ccc1O (relative stereo)
52.6 µM,63.5 µM,O=C(/C=C/c1ccc(O)cc1)NCCc1ccc(O)cc1 [N-P-COUMAROYL TYRAMINE]
27.2 µM,33.5 µM,Cc1c(C)c2c(c(C)c1O)CCC(C)(C(=O)O)O2 (stereo not given) [TROLOX]
